Source: PubChem
OX1R antag-1: blocks the human orexin 1 receptor. OX1R-expressing cells, FRET antagonist read-out. hit rate 1.8% among 330,000. inhibition, % at 6.6 µM; in the data active = inhibition mostly above about 38%, no sharp cut-off; inactive = mostly below about 40%
Target sequence (O43613 whole entry, looked up): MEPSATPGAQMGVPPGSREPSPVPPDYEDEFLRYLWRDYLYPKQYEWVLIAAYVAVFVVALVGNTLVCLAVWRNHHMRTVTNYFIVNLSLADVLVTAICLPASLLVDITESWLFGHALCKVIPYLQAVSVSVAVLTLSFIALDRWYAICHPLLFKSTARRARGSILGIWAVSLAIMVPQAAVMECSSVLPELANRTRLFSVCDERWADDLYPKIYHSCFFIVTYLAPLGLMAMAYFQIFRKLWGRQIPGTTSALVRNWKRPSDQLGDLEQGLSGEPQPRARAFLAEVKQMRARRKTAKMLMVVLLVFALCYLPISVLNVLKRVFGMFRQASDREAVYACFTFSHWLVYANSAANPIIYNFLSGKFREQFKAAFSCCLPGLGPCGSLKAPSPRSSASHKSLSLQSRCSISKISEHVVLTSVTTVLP
TAAR1 ag: human TAAR1 agonism; CHO RD-HGA16 TAAR1, Fluo-8 calcium fluorescence; vehicle wells 0%, saturating PEA agonist 100%; Q96RJ0; activation, % at 3 µM; hit rate 0.99% among 360,000; AID 624467;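 active = activation above the mean activation of all test compounds in the run plus 3 SD, cut at about 38% in these data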
Target sequence (Q96RJ0 whole entry, looked up): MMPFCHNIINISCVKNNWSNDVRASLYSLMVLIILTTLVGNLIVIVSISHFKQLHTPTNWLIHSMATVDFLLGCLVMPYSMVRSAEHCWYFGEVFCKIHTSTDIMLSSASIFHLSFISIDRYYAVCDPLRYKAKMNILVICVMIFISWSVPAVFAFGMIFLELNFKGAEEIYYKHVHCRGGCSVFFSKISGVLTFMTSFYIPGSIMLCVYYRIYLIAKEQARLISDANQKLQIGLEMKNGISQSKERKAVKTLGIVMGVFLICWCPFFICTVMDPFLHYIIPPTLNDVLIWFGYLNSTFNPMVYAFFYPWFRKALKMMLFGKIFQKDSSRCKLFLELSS
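Repeats: no replicates (n 1) | Material: CHO-derived RD-HGA16 cells with stable Gα16 and human TAAR1 | Technique: Kinetic Fluo-8 calcium fluorescence | Schedule: 17-24 h seeding, 75 min 37 °C dye, 30 min RT | Evaluation: % activation from peak over basal fluorescence ratio, DMSO-to-PEA scaled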
TAAR1 antagonist: antagonists of human TAAR1 | hit rate 1.5% among 360,000 | CHO RD-HGA16 TAAR1, Fluo-8 calcium fluorescence, antagonist | Q96RJ0 | AID 624466 | inhibition, % at 3 µM;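 active = inhibition above a per-plate cutoff, the mean inhibition of test compounds on that plate plus 3 SD, cut at about 49% in these data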
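System: CHO RD-HGA16 cells bearing hTAAR1. Reagent: EC80 β-phenethylamine stimulus. Schedule: seeding 17-24 h prior, 75-min 37 °C, 30-min RT dye loading. Signal: Fluo-8 intracellular calcium dye fluorescence, real-time kinetic reads. Read-out: % inhibition from peak post-agonist over basal fluorescence ratio. Benchmarks: vehicle wells and EC80 agonist wells. Replicates: n of 1.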
CHO parental Ca: counter-screen for OX1R antagonists: effect in parental CHO cells; parental CHO-K1, ATP-induced calcium, Fluo-8 fluorescence; inhibition, % at 5.6 µM; hit rate 0.63% among 330,000; AID 463079;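 active = inhibition above that plate's mean sample inhibition plus 3 SD, cut at about 26% in these data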
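material = parental CHO cells | also added = ATP as calcium-mobilizing challenge | dosing = single point at 5.6 µM | detection = intracellular calcium via Fluo-8 no-wash fluorescent dye | read-out = % inhibition | benchmarks = low control ATP plus DMSO, high control DMSO only | repeats = one well per compound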
OX1R antag-2: antagonists of human orexin 1 receptor; inhibition, % at 5 µM; hit rate 0.43% among 330,000; O43613; CHO/OX1R cells, Fluo-8 calcium fluorescence, orexin A;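 active = inhibition above its plate's threshold, mean inhibition of all tested compounds on the plate plus 3 SD, cut at about 37% in these data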
TAAR1 ag conf: human TAAR1 agonism, confirmed | activation, % at 3 µM | hit rate 82% among 2,400 | CHO RD-HGA16 TAAR1, Fluo-8 calcium fluorescence; scaled: DMSO 0%, maximal phenethylamine 100% | shares compounds with TAAR1 ag;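 active = activation above a cutoff set at the run's mean compound activation plus 3 SD, cut at about 39% in these data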
Ga16 nonsel ag: nonselective agonist in parental cells, TAAR1 agonist counter-screen; CHO-Ga16 parental, Fluo-8 calcium fluorescence; normalized to maximal ATP response, DMSO zero; hit rate 50% among 2,400; shares compounds with TAAR1 ag; activation, % at 3 µM;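 active = activation above the run cutoff, the mean activation over all tested wells plus 3 SD, cut at about 12% in these data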
TAAR1 desensitize: counter-screen for human TAAR1 agonists: agonists that desensitize TAAR1; shares compounds with TAAR1 ag; CHO RD-HGA16 hTAAR1, Fluo-8 calcium, beta-PEA response inhibition; inhibition, % at 3 µM; hit rate 46% among 2,400; AID 651951;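 active = inhibition above the run cutoff, the mean inhibition of all test compounds plus 3 SD, cut at about 49% in these data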;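 also: beta-PEA stimulus applied at its EC80; loss of beta-PEA calcium signal after compound pretreatment read as receptor desensitization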
Ga16 nonsel ant: nonselective Ga16 antagonism, counter-screen; shares compounds with TAAR1 ag; CHO-Ga16 ATP-induced calcium, Fluo-8 fluorescence; inhibition, % at 3 µM; hit rate 39% among 2,400;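 active = inhibition above the plate's mean compound inhibition plus 3 SD, computed per plate, cut at about 22% in these data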
Each line names hits and unclear results; the compound was inactive in the other large screens (follow-up assays come after a bar, where shown); ! = a repeat was not active. Most compounds without a hit are left out; they make up all but 4% or so of the library.

COCCCNC(=O)C[C@H]1C[C@@]2(C(=O)OC)C(=C[C@H](C(C)(C)C)O[C@@H]2C)N(CCc2ccc(OC)c(OC)c2)C1=O	none (no result: OX1R antag-1, CHO parental Ca, OX1R antag-2)
O=S(=O)(Nc1nc2ccccc2nc1NCc1ccco1)c1ccccc1	none
O=C1c2cccc3cccc(c23)C(=O)N1c1ccc(O)cc1	none
N#C/C(=C\c1ccc(Sc2ccc(Cl)cc2)o1)c1nc2ccccc2[nH]1	none
CCN1C(N(C)CCc2cccs2)=N[C@@H](c2ccccc2)C(C(=O)OC)=C1C	TAAR1 ag 68 | TAAR1 ag conf 74 | Ga16 nonsel ag inactive | TAAR1 desensitize inactive | Ga16 nonsel ant inactive
Cc1cccc(NC(=O)Nc2ccncc2)c1	TAAR1 ag 53 | TAAR1 ag conf 77 | Ga16 nonsel ag inactive | TAAR1 desensitize inactive | Ga16 nonsel ant inactive
COC(=O)C1=C(C)N(Cc2ccccc2C(F)(F)F)C(=NCc2cc(OC)c(OC)c(OC)c2)NC1CCc1ccccc1 (stereo not given)	none (no result: OX1R antag-1, CHO parental Ca, OX1R antag-2)
NC(=O)Nc1ccc(C(=O)OCC(=O)c2c[nH]c3ccccc23)cc1	TAAR1 ag 47.7 | TAAR1 ag conf 59.1 | Ga16 nonsel ag inactive | TAAR1 desensitize inactive | Ga16 nonsel ant inactive
Cc1cccc(-n2nnc(C(=O)Nc3ccc(F)cc3)c2N)c1	none
CCCN1CN(CCc2ccccc2)CNC1=S	none (no result: TAAR1 ag, TAAR1 antagonist) | Ga16 nonsel ag inactive | Ga16 nonsel ant inactive
COc1ccc2c(c1)CCCC21SC(NC(C)=O)=NN1C(C)=O (stereo not given)	none
CCc1ccc(N2CN(CCc3ccccc3)CNC2=S)cc1	TAAR1 ag 95, TAAR1 antagonist 59 | TAAR1 ag conf 83 | Ga16 nonsel ag inactive | TAAR1 desensitize 68 | Ga16 nonsel ant inactive
O=C(Nc1ccon1)c1cc(-c2ccccc2)nc2ccccc12	none
CN(CCNC(=O)c1ccc(CS(=O)(=O)c2c(Cl)cccc2Cl)o1)CCc1ccccc1	TAAR1 ag 44 | TAAR1 ag conf 55 | Ga16 nonsel ag inactive | TAAR1 desensitize inactive | Ga16 nonsel ant inactive
CC(C)c1ccc(N2C(=O)/C(=C/N(C)C)SC2=S)cc1	TAAR1 ag 59, TAAR1 antagonist 49, OX1R antag-2 52 | TAAR1 ag conf 58 | Ga16 nonsel ag 56 | TAAR1 desensitize 51 | Ga16 nonsel ant 65
Cc1ccc(CNC(=O)OC2CC3CC2[C@H]2CCCCN2C3=O)cc1 (stereo not given in full)	TAAR1 ag 54 (no result: OX1R antag-1, CHO parental Ca, OX1R antag-2) | TAAR1 ag conf inactive | Ga16 nonsel ag inactive | TAAR1 desensitize inactive | Ga16 nonsel ant inactive
O=C(COc1cccc2cccnc12)N1CCc2ccccc2C1	TAAR1 ag 52 | TAAR1 ag conf inactive | Ga16 nonsel ag inactive | TAAR1 desensitize inactive | Ga16 nonsel ant inactive
COCCN(C(=O)COC(=O)c1cccs1)c1c(N)n(Cc2ccccc2)c(=O)[nH]c1=O	none
CCc1c(-c2ccccc2F)ncn1CCc1ccccc1OC	none (no result: OX1R antag-1, CHO parental Ca, OX1R antag-2)
c1ccc(CNc2ccccn2)cc1	none
COCCN1Cc2cc(C(=O)OC)c3c(c2C1=O)c1ccccc1n3S(=O)(=O)c1ccc(C)cc1	none (no result: OX1R antag-1, CHO parental Ca, OX1R antag-2)
O=C(NCc1ccco1)c1ccc(Cn2cc([N+](=O)[O-])cn2)o1	none
Nc1cc2c(cc1Cl)N(Cc1ccccc1)C(=O)CO2	none
O=C(COC(=O)/C=C/c1cccc(F)c1)NC1CCCCCC1	TAAR1 ag 64, TAAR1 antagonist 54 | TAAR1 ag conf 88 | Ga16 nonsel ag 38 | TAAR1 desensitize 72 | Ga16 nonsel ant inactive
CN1CCN(C2=Cc3cc(Cl)ccc3Sc3cc(F)ccc32)CC1	TAAR1 ag 67 | TAAR1 ag conf 89 | Ga16 nonsel ag 46 | TAAR1 desensitize 70 | Ga16 nonsel ant 45
CC(C)(C)OC(=O)NCCCC[C@H](NC(=O)c1nc[nH]c1C(=O)N1CCc2ccccc2C1)C(=O)OC(C)(C)C	none
C=CCN1C(=O)c2[nH]nc(-c3ccccc3)c2C1c1ccc(C)cc1 (stereo not given)	none (no result: OX1R antag-1, CHO parental Ca, OX1R antag-2)
CC(C)=C1C2CCC1C(C(=O)NCCc1ccccc1)C2C(=O)O (stereo not given)	TAAR1 ag 62, TAAR1 antagonist 88 | TAAR1 ag conf 80 | Ga16 nonsel ag inactive | TAAR1 desensitize 90 | Ga16 nonsel ant inactive
COC(=O)c1cc(S(=O)(=O)NCC2CCN(Cc3ccccc3F)CC2)c[nH]1	none
Cn1c(=O)cc(NCCc2ccccc2)[nH]c1=O	TAAR1 ag 68.9 | TAAR1 ag conf 73.8 | Ga16 nonsel ag inactive | TAAR1 desensitize inactive | Ga16 nonsel ant inactive
O=[N+]([O-])c1cc(/C=N\Nc2nc(-c3ccccc3)cs2)ccc1O	TAAR1 ag 69.4 | TAAR1 ag conf 44.3 | Ga16 nonsel ag 53.3 | TAAR1 desensitize inactive | Ga16 nonsel ant 28.9
CCn1ncc(C2=NOC(C(=O)NCC(C)C)C2)c1C (stereo not given)	none
O=C(NCc1ccccc1C(F)(F)F)c1cccc2c1C(=O)c1ccc(N3CCC(N4CCCCC4)CC3)cc1S2(=O)=O	none (no result: OX1R antag-1, CHO parental Ca, OX1R antag-2)
CCNC(=O)N(C)[C@H]1C[C@H]2c3[nH]c4c(-c5ccccc5)cccc4c3CCN2C(=O)[C@H]1[C@H](C)O	none (no result: OX1R antag-1, CHO parental Ca, OX1R antag-2)
Cc1ccc(C(C)NC(=O)/C(C#N)=C\c2c(C)[nH]c3ccccc23)cc1 (stereo not given)	TAAR1 ag 63, CHO parental Ca 33 | TAAR1 ag conf 59 | Ga16 nonsel ag 33 | TAAR1 desensitize inactive | Ga16 nonsel ant 39
COc1ccc(S(=O)(=O)N2CCCc3nc(-c4ccc(F)cc4)ccc32)cc1	none (no result: OX1R antag-1, CHO parental Ca, OX1R antag-2)
CCc1nc(SCCO)c2oc3ccccc3c2n1	none
COc1ccc(CNS(=O)(=O)c2cc(Br)ccc2Br)c(OC)c1	none (no result: OX1R antag-1, CHO parental Ca, OX1R antag-2)
Cc1cc2c(cc(C(=O)OCC(=O)NC3CCCCC3)n2C)o1	TAAR1 ag 67, TAAR1 antagonist 52 (no result: OX1R antag-1, CHO parental Ca, OX1R antag-2) | TAAR1 ag conf inactive | Ga16 nonsel ag 34 | TAAR1 desensitize 52 | Ga16 nonsel ant 42
OCC[C@@H]1C[C@@H](O)[C@H](O)[C@]2(CCCCO2)O1	none
CC/C(=C(\c1ccccc1)c1ccc(OCCN(C)C)cc1)c1ccccc1	TAAR1 ag 39! | TAAR1 ag conf 46 | Ga16 nonsel ag 42 | TAAR1 desensitize inactive | Ga16 nonsel ant 38
CC(C)CC(COCc1cccc(Cl)c1)N1CCN(C(=O)c2ccc(C(F)(F)F)cc2)CCC1=O (stereo not given)	none
CCOc1ccc(NC(=O)N2CCc3ccccc3C2)cc1	TAAR1 ag 50.7 | TAAR1 ag conf 54.2 | Ga16 nonsel ag inactive | TAAR1 desensitize inactive | Ga16 nonsel ant inactive
